What was measured:
human 5-HT2b receptor = human 5-HT2b receptor (Homo sapiens, UniProt P41595); assay: 5-HT2bR competitive radioligand binding, [125I]
[1] = tested on: neurology patients / AD patients; settings: ref 1-8 of Supporting Data; cited from earlier work
h5-HT2b and m5-HT2b = assay: Gq activation and β-arrestin-1 recruitment, statements covering both species; format: cell-based, human and mouse; settings: absence of an activator
Summary of the method: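 Human and mouse 5-HT2b receptors were tested in cells. Serotonin-driven Gq activation and β-arrestin-1 recruitment were read across increasing test compound concentrations. The same read-outs were taken with vehicle and no activator to capture basal (inverse agonist) activity. Data are mean ± SEM of three to four independent experiments, each in duplicate or triplicate. EC50 and Emax were derived.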

Chain of human 5-HT2b receptor (P41595 whole entry): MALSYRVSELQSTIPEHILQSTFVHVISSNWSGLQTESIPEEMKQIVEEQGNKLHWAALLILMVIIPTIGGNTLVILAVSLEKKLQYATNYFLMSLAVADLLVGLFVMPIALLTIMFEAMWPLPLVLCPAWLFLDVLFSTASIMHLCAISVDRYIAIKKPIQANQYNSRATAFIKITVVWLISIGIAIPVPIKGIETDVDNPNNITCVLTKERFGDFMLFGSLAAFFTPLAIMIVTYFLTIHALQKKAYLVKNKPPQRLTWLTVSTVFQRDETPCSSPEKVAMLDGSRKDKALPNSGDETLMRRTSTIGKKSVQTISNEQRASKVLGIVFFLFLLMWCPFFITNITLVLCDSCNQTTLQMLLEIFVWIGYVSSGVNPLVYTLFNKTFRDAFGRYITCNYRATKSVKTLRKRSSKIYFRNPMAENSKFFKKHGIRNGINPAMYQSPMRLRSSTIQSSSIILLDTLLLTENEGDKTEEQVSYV

IC50 (human 5-HT2b receptor) [nM]	Structure (SMILES)	Risk for cardiotoxicity, drowsiness, or weight gain [1]	Basal (constitutive) 5-HT2bR activity (h5-HT2b and m5-HT2b)
863 ± 8	Cc1cc(-c2ccccc2)nnc1NCCN1CCOCC1 [minaprine]	low risk	–
–	Cc1nc2n(c(=O)c1CCN1CCC(c3noc4cc(F)ccc34)CC1)CCCC2 [risperidone]	–	inhibited basal 5‐HT2bR

Source: publication PMC11947739 (Alzheimer's & Dementia : Translational Research & Clinical …, 2025)
